Measured values from ChEMBL document CHEMBL3596131, “Discovery of a novel trans-1,4-dioxycyclohexane GPR119 agonist series” (Bioorg Med Chem Lett, 2015).
Calls of active or inactive are those of the source. The rule behind the calls is not given here.

Assays:
[1] = target: T1, Glucose-dependent insulinotropic receptor (Homo sapiens) (UniProt Q8TDV5); assay: Agonist activity at human GPR119 by HTRF cAMP assay relative to AR231453; format: functional
T1 sequence (whole entry): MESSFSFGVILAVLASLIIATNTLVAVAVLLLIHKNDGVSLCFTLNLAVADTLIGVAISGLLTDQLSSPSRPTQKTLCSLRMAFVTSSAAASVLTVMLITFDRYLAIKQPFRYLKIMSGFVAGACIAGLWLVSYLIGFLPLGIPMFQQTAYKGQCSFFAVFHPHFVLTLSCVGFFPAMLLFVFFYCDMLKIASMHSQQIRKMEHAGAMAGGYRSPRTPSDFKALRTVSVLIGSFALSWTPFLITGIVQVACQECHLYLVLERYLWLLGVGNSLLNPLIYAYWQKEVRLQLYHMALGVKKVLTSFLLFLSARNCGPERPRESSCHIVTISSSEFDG

[2] = target: T2, Glucose-dependent insulinotropic receptor (Rattus norvegicus) (UniProt Q7TQN8); assay: Agonist activity at rat GPR119 by HTRF cAMP assay relative to AR231453; format: functional
T2 sequence (whole entry): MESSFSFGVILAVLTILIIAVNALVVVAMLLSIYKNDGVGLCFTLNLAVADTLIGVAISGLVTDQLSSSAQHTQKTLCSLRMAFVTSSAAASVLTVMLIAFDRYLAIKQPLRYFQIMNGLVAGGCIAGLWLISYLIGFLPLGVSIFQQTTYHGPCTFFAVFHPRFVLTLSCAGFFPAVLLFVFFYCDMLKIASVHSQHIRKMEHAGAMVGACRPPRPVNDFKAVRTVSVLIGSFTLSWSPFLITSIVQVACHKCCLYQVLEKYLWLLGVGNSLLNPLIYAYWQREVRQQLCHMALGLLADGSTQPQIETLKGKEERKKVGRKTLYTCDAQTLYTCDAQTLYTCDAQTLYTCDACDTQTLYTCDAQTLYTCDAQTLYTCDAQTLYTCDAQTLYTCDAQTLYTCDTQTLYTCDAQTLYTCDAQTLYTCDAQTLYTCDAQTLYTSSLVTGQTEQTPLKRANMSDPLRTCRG

[3] = target: T3, Glucose-dependent insulinotropic receptor (Rattus norvegicus, UniProt Q7TQN8); assay: Agonist activity at rat GPR119 by HTRF cAMP assay; format: functional
T3 sequence (Q7TQN8 whole entry): T2 sequence (whole entry)

[4] = target: T4, Glucose-dependent insulinotropic receptor (Homo sapiens, UniProt Q8TDV5); assay: Agonist activity at human GPR119 by HTRF cAMP assay; format: functional
T4 sequence (Q8TDV5 whole entry): T1 sequence (whole entry)

Mus musculus [5] = assay: Antidiabetic activity in normoglycemic 129SVE mouse assessed as […] administered 30 mins prior to glucose challenge measured over 120 mins by OGTT; format: functional, organism-based
[6] = Half life in rat liver microsomes; format: ADME
[7] = target: T4, Glucose-dependent insulinotropic receptor; assay: Agonist activity at human GPR119 by serum shift assay
In short: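 HTRF cAMP read-out with cells plated overnight; growth medium swapped for fetal bovine serum-containing medium. Compounds serially diluted in DMSO, then in PBS with IBMX and 0.1% BSA to 2× concentration (1% DMSO) before addition. Potency compared with and without serum.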

[8] = Half life in mouse liver microsomes; format: ADME
[9] = Half life in human liver microsomes; format: ADME
Rattus norvegicus [10] = species on record: Rattus norvegicus; assay: Toxicity in rat assessed as physical mobility impairment; format: organism-based; details: in vivo
Mus musculus [11] = assay: In vivo activation of GPR119 in normoglycemic 129SVE mouse assessed as increase in GIP level in plasma at 30 mg/kg, po measured after 45 mins relative to vehicle-treated control; format: functional, organism-based
In short: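 Normoglycemic male 129SVE mice dosed orally (3 and 30 mg/kg); plasma GIP measured 45 min after dosing versus vehicle-treated controls; AR231453 at 30 mg/kg as reference agonist.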

Rattus norvegicus [12] = assay: Antidiabetic activity in Zucker diabetic fatty rat assessed as suppression of plasma glucose AUC at 3 mg/kg administered 60 mins prior to glucose challenge by OGTT relative to vehicle-treated control; format: functional
Mus musculus [13] = assay: Antidiabetic activity in normoglycemic 129SVE mouse assessed as suppression of plasma glucose AUC at 3 mg/kg, po administered 30 mins prior to glucose challenge measured over 120 mins by OGTT; format: functional, organism-based

Row | Structure (SMILES) | Emax [1] | Emax [2] | EC50 [3] | EC50 [4] | other results
1 | CC1(OC(=O)N2CCC(O[C@H]3CC[C@H](Oc4cnc(S(C)(=O)=O)cn4)CC3)CC2)CC1 | 118% | 123% | 138 nM | 25.9 nM | 
2 | CS(=O)(=O)c1cnc(O[C@H]2CC[C@H](OC3CCN(C(=O)Oc4ccccc4)CC3)CC2)cn1 | 116% | 104% | 71.8 nM | 9.6 nM | 
3 | CC(C)(C)OC(=O)N1CCC(OC2CCC(Oc3ccc(S(C)(=O)=O)cc3)CC2)CC1 (mixture of isomers) |  |  |  | > 200 nM | 
4 | Cc1nc(S(C)(=O)=O)ccc1Oc1ncnc(OC2CCN(C(=O)OC3(C)CC3)CC2)c1F | 94% | 93% |  |  | 
5 | CS(=O)(=O)c1cnc(O[C@H]2CC[C@H](OC3CCN(CC(F)(F)F)CC3)CC2)cn1 | 91% | 105% | 1960 nM | 776 nM | 
6 | CC(C)(C)OC(=O)N1CCC(O[C@H]2CC[C@H](Oc3ccc(S(C)(=O)=O)cc3)CC2)CC1 | 115% | 120% | 94 nM | 16.1 nM | 
7 | CC(C)(C)OC(=O)N1CCC(O[C@H]2CC[C@H](Oc3ccc(S(C)(=O)=O)nn3)CC2)CC1 | 97% | 86% | 1160 nM | 651 nM | 
8 | C[C@H](OC(=O)N1CCC(O[C@H]2CC[C@H](Oc3cnc(S(C)(=O)=O)cn3)CC2)CC1)C(F)(F)F | 112% | 125% | 49.9 nM | 4.8 nM | Activity (Mus musculus [5]): inactive; half-life [6]: > 1 h; EC50 [7]: 53 nM; half-life [8]: > 1 h; half-life [9]: > 1 h
9 | CC(C)(C)OC(=O)N1CCC(O[C@H]2CC[C@H](Oc3ccc(S(C)(=O)=O)cn3)CC2)CC1 | 111% | 108% | 110 nM | 47 nM | 
10 | CS(=O)(=O)c1cnc(O[C@H]2CC[C@H](OC3CCN(C(=O)C4(C(F)(F)F)CC4)CC3)CC2)cn1 | 107% | 140% | 1380 nM | 107 nM | 
11 | CS(=O)(=O)c1cnc(O[C@H]2CC[C@H](OC3CCN(CC4(C(F)(F)F)CCCC4)CC3)CC2)cn1 | 37% | 88% | 101 nM | 48.8 nM | 
12 | C[C@H](CF)OC(=O)N1CCC(O[C@H]2CC[C@H](Oc3cnc(S(C)(=O)=O)cn3)CC2)CC1 | 108% | 115% | 317 nM | 36.8 nM | 
13 | Cc1nc(O[C@H]2CC[C@H](OC3CCN(C(=O)OC(C)(C)C)CC3)CC2)ccc1C(=O)N(C)C | 121% | 111% | 400 nM | 262 nM | 
14 | CS(=O)(=O)c1cnc(O[C@H]2CC[C@H](OC3CCN(C(=O)OC(CF)CF)CC3)CC2)cn1 | 114% | 128% | 467 nM | 65.1 nM | half-life [6]: > 1 h; half-life [8]: > 1 h; half-life [9]: > 1 h
15 | CC(C)OC(=O)N1CCC(O[C@H]2CC[C@H](Oc3cnc(S(C)(=O)=O)cn3)CC2)CC1 | 110% | 120% | 119 nM | 13.7 nM | half-life [6]: > 1 h; EC50 [7]: 92.7 nM; half-life [8]: > 1 h; half-life [9]: > 1 h
16 | CS(=O)(=O)c1cnc(O[C@H]2CC[C@H](OC3CCN(CC4(C(F)(F)F)CC4)CC3)CC2)cn1 | 116% | 124% | 163 nM | 62.6 nM | half-life [6]: > 1 h; half-life [8]: 0.617 h; half-life [9]: 0.35 h
17 | COc1c(Nc2ccc(S(C)(=O)=O)nc2C)ncnc1OC1CCN(C(=O)OC(C)C)CC1 | 75% | 89% |  |  | 
18 | CC(C)(C)OC(=O)N1CCC(O[C@H]2CC[C@H](Oc3cnc(S(C)(=O)=O)cn3)CC2)CC1 | 110% | 110% | 64 nM | 5.9 nM | EC50 [7]: 94 nM

Row | Structure (SMILES) | Emax [1] | Emax [2] | EC50 [3] | EC50 [4] | other results
19 | CC(C)(C)OC(=O)N1CCC(O[C@H]2CC[C@H](Oc3ccc(S(C)(=O)=O)c(F)c3)CC2)CC1 | 106% | 109% | 167 nM | 52 nM | 
20 | CC(C)S(=O)(=O)c1cnc(O[C@H]2CC[C@H](OC3CCN(C(=O)OC(C)(C)C)CC3)CC2)cn1 | 109% | 128% | 54 nM | 18.5 nM | 
21 | CS(=O)(=O)c1cnc(O[C@H]2CC[C@H](OC3CCN(CC4(F)CCCC4)CC3)CC2)cn1 |  | 119% | 922 nM | 101 nM | 
22 | CS(=O)(=O)c1cnc(O[C@H]2CC[C@H](OC3CCN(C(=O)OC(C(F)(F)F)C(F)(F)F)CC3)CC2)cn1 | 104% | 121% | 10.9 nM | 1.2 nM | half-life [6]: > 1 h; EC50 [7]: 45.2 nM; Activity (Rattus norvegicus [10]): Dose-dependent effect; half-life [8]: > 1 h; half-life [9]: > 1 h
23 | CCC(F)(F)C(=O)N1CCC(O[C@H]2CC[C@H](Oc3cnc(S(C)(=O)=O)cn3)CC2)CC1 | 107% | 126% | 66.9 nM | 5.3 nM | half-life [6]: > 1 h; EC50 [7]: 28.7 nM; half-life [8]: 0.05 h; half-life [9]: > 1 h
24 | CC(C)(C)OC(=O)N1CCC(O[C@H]2CC[C@@H](Oc3ccc(S(C)(=O)=O)cc3)CC2)CC1 | 120% | 121% | 1390 nM |  | 
25 | CC(C)(C)OC(=O)N1CCC(O[C@H]2CC[C@H](Oc3ccc(C#N)cc3)CC2)CC1 | 116% | 106% | 45 nM | 8.6 nM | EC50 [7]: 334 nM
26 | CC(C)OC(=O)N1CCC(O[C@H]2CC[C@H](Oc3ccc(S(C)(=O)=O)nc3)CC2)CC1 | 101% | 125% | 201 nM | 13 nM | 
27 | CC(C)c1noc(C2CCN(c3ncnc(Nc4ccc(S(C)(=O)=O)cc4F)c3[N+](=O)[O-])CC2)n1 |  |  |  |  | Activity (Mus musculus [11]): Active
28 | CC(C)(C)OC(=O)N1CCC(OC2CCCC(Oc3ccc(S(C)(=O)=O)cc3)C2)CC1 (mixture of isomers) |  |  |  | > 100000 nM | 
29 | CS(=O)(=O)c1cnc(O[C@H]2CC[C@H](OC3CCN(C(=O)OC4CCOC4)CC3)CC2)cn1 (stereo not given in full) | 105% | 109% | 1500 nM | 427 nM | 
30 | CC(C)(C)OC(=O)N1CCC(O[C@H]2CC[C@H](Oc3cnc(C#N)cn3)CC2)CC1 | 110% | 100% | 28.4 nM | 8.3 nM | EC50 [7]: 144 nM
31 | Cc1nc(S(C)(=O)=O)ccc1O[C@H]1CC[C@H](OC2CCN(C(=O)OC(C)C)CC2)CC1 | 108% | 114% | 89 nM | 11 nM | 
32 | CC(C)(C)OC(=O)N1CCC(O[C@H]2CC[C@H](Oc3ccc(S(C)(=O)=O)cc3F)CC2)CC1 | 113% | 119% | 61 nM | 8.5 nM | EC50 [7]: 227 nM
33 | C[C@@H](CF)OC(=O)N1CCC(O[C@H]2CC[C@H](Oc3cnc(S(C)(=O)=O)cn3)CC2)CC1 | 105% | 123% | 356 nM | 31.1 nM | 
34 | CS(=O)(=O)c1cnc(O[C@H]2CC[C@H](OC3CCN(C(=O)C4(C(F)(F)F)CCCC4)CC3)CC2)cn1 | 95% | 124% | 108 nM | 38.4 nM | 
35 | CS(=O)(=O)c1cnc(O[C@H]2CC[C@H](OC3CCN(CC4(C(F)(F)F)CCC4)CC3)CC2)cn1 | 96% | 99% | 80 nM | 54.8 nM | 
36 | N[C@@H](CC(=O)N1CCn2c(nnc2C(F)(F)F)C1)Cc1cc(F)c(F)cc1F [SITAGLIPTIN] |  |  |  |  | Activity (Rattus norvegicus [12]): 57%; Activity (Mus musculus [13]): Active
